Assay results as given in ChEMBL document CHEMBL4308900, “Synthesis and identification of 2,4-bisanilinopyrimidines bearing 2,2,6,6-tetramethylpiperidine-N-oxyl as potential Aurora A inhibitors” (Bioorg Med Chem, 2019).
Calls of active or inactive are those of the source. No cut-off for these calls is given here.

Experiments:
HepG2 = assay: Antiproliferative activity against human HepG2 cells after 48 hrs by MTT assay; type: functional
Summary of the method: (§1)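 MTT assay: cells attached 4–6 h at 37 °C, 5% CO2, then exposed 48 h to graded concentrations from DMSO stocks; 5 mg/mL MTT added for 4 h, formazan dissolved in DMSO, absorbance at 490 nm. GI50 from log plot of percent of control versus concentration; mean of three independent experiments.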

HeLa [1] = assay: Antiproliferative activity against human HeLa cells after 48 hrs by MTT assay; type: functional; summary of the method: as §1
A549 = assay: Antiproliferative activity against human A549 cells after 48 hrs by MTT assay; type: functional; summary of the method: as §1
LoVo = assay: Antiproliferative activity against human LoVo cells after 48 hrs by MTT assay; type: functional; summary of the method: as §1
Aurora kinase B = Aurora kinase B (Homo sapiens, UniProt Q96GD4); assay: Inhibition of Aurora B (unknown origin) using kemptide acetate salt as substrate after 30 mins by kinase-Glo luminescence method
Sequence of Aurora kinase B (Q96GD4 whole entry): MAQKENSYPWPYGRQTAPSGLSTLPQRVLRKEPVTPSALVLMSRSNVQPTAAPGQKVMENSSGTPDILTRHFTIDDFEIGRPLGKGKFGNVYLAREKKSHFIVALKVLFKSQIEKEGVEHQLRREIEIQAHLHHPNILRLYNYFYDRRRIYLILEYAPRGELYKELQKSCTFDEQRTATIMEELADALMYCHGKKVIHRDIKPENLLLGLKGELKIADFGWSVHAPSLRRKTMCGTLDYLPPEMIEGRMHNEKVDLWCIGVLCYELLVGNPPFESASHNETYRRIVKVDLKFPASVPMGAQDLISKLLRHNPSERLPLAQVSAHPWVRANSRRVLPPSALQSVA

Aurora kinase A = molecular target: T1, Aurora kinase A (Homo sapiens, UniProt O14965); assay: Inhibition of Aurora A (unknown origin) using kemptide acetate salt as substrate after 30 mins by kinase-Glo luminescence method
T1 sequence (O14965 whole entry): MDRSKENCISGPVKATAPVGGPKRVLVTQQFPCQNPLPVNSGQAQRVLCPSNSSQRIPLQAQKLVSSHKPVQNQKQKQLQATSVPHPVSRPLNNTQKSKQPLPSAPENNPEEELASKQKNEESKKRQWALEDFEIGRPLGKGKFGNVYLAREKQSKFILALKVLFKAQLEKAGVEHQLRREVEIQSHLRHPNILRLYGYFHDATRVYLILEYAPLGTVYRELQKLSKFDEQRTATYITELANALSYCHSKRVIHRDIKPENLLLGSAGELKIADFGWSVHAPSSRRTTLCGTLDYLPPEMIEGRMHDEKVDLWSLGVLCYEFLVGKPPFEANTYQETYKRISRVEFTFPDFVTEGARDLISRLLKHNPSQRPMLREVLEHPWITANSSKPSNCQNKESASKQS

HeLa [2] = assay: Cell cycle arrest in human HeLa cells assessed as accumulation at G2/M phase at 5 uM after 12 hrs by propidium iodide staining-based flow cytometric analysis (reference value: 23.57%); type: functional
Summary of the method: (§2)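 HeLa cells exposed 12 h to 1 or 5 μM compound diluted from DMSO (DMSO control), fixed, stained with propidium iodide; DNA content measured by flow cytometry and G1, S, G2/M fractions calculated from the DNA histogram.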

HeLa [3] = assay: Cell cycle arrest in human HeLa cells assessed as accumulation at G1 phase at 5 uM after 12 hrs by propidium iodide staining-based flow cytometric analysis (reference value: 70.68%); type: functional; summary of the method: as §2
HeLa [4] = assay: Induction of microtubule disruption in human HeLa cells at 1 uM after 24 hrs by DAPI staining based immunofluorescence microscopic analysis; type: functional, cell-based
Summary of the method: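 HeLa cells on coverslips treated 24 h (0.1 or 1 μM; DMSO control); fixed in 4% paraformaldehyde, permeabilised in 0.1% Triton X-100 with 2% BSA, anti-α-tubulin overnight at 4 °C, FITC secondary 2 h room temperature, DAPI for DNA; confocal imaging.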

HeLa [5] = assay: Cell cycle arrest in human HeLa cells assessed as decrease in cdc2 protein expression at 5 uM after 12 hrs by Western blot analysis; type: functional, cell-based
Summary of the method: (§3)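 HeLa cells treated 12 h (0.1, 1, 5 μM for apoptosis proteins); lysed in Tris pH 7.5/NP-40/SDS buffer with protease inhibitors, equal protein on 10% SDS-PAGE, PVDF, 5% BSA block, primary antibodies overnight at 4 °C, β-actin loading control; mean ± SD.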

HeLa [6] = assay: Cell cycle arrest in human HeLa cells assessed as accumulation at S phase at 5 uM after 12 hrs by propidium iodide staining-based flow cytometric analysis (reference value: 5.74%); type: functional; summary of the method: as §2
HeLa [7] = assay: Cell cycle arrest in human HeLa cells assessed as decrease in cyclin B1 protein expression at 5 uM after 12 hrs by Western blot analysis; type: functional, cell-based; summary of the method: as §3

Work on `CC1(C)CC(NC(=O)c2ccc(Nc3nc(Nc4ccc(C(=O)O)cc4)ncc3[N+](=O)[O-])cc2)CC(C)(C)N1[O]` yielded a GI50 (HepG2) of 11.8 µM, a GI50 (HeLa [1]) of 27.3 µM and a GI50 (A549) of 29.6 µM. For the same compound, the GI50 (LoVo) was 27.4 µM.
Compound `CC1(C)CC(NC(=O)c2ccc(Nc3ncc([N+](=O)[O-])c(Nc4ccccc4O)n3)cc2)CC(C)(C)N1[O]` has a GI50 (HepG2; HepG2, 48 h) of 3.7 µM, a GI50 (HeLa [1]) of 13.9 µM and an IC50 (Aurora kinase B) of 0.0113 µM. For the same compound, the GI50 (A549; A549, 48 h) was 11.2 µM, the GI50 (LoVo) was 28.3 µM and the IC50 (Aurora kinase A) was 0.0085 µM.
In the case of `CC1(C)CC(NC(=O)c2ccc(Nc3nc(Nc4ccc(C(=O)O)cc4)ncc3Cl)cc2)CC(C)(C)N1[O]`, the GI50 (HepG2) is reported as 48.2 µM, the GI50 (HeLa [1]) is reported as 56.5 µM and the GI50 (A549) is reported as greater than 100 µM. It also gave a GI50 (LoVo) of 56.6 µM.
`CC1(C)CC(NC(=O)c2ccc(Nc3ncc([N+](=O)[O-])c(Nc4ccc(C(=O)Nc5ccccc5Cl)cc4)n3)cc2)CC(C)(C)N1[O]` was tested, and the GI50 (HepG2; HepG2, 48 h) was 3.4 µM, the GI50 (HeLa [1]) was 23.2 µM and the IC50 (Aurora kinase B) was 0.00307 µM. The GI50 (A549; A549, 48 h) was 2.5 µM, the GI50 (LoVo) was 28.5 µM and the IC50 (Aurora kinase A) was 0.00548 µM.
`CC1(C)CC(NC(=O)c2ccc(Nc3ncc([N+](=O)[O-])c(Nc4ccc(O)cc4)n3)cc2)CC(C)(C)N1[O]` was tested, and the GI50 (HepG2; HepG2, 48 h) was 21.5 µM, the GI50 (HeLa [1]) was 34.3 µM and the IC50 (Aurora kinase B) was 0.0035 µM. For the same compound, the GI50 (A549; A549, 48 h) was 14.3 µM, the GI50 (LoVo) was 43.8 µM and the IC50 (Aurora kinase A) was 0.00059 µM.
Work on `CC1(C)CC(NC(=O)c2ccc(Nc3nc(Nc4ccc(C(=O)O)cc4)ncc3Br)cc2)CC(C)(C)N1[O]` yielded a GI50 (HepG2) of 35.8 µM, a GI50 (HeLa [1]) greater than 100 µM and a GI50 (A549) greater than 100 µM. It also gave a GI50 (LoVo) greater than 100 µM.
Compound `CC1(C)CC(NC(=O)c2ccc(Nc3ncc([N+](=O)[O-])c(Nc4ccc(Cl)cc4)n3)cc2)CC(C)(C)N1[O]` has a GI50 (HepG2; HepG2, 48 h) of 13 µM, a GI50 (HeLa [1]) of 33.3 µM and an IC50 (Aurora kinase B) of 0.00034 µM. The GI50 (A549; A549, 48 h) was 5.6 µM, the GI50 (LoVo) was 27.8 µM and the IC50 (Aurora kinase A) was 0.00161 µM.
Compound `CC1(C)CC(NC(=O)c2ccc(Nc3ncc([N+](=O)[O-])c(Nc4cccc(O)c4)n3)cc2)CC(C)(C)N1[O]` has a GI50 (HepG2; HepG2, 48 h) of 21.7 µM, a GI50 (HeLa [1]) of 36.5 µM and an IC50 (Aurora kinase B) of 0.0035 µM. For the same compound, the GI50 (A549; A549, 48 h) was 13.2 µM, the GI50 (LoVo) was 39.6 µM and the IC50 (Aurora kinase A) was 0.00014 µM.
`CC1(C)CC(NC(=O)c2ccc(Nc3ncc(Cl)c(Nc4ccccc4Cl)n3)cc2)CC(C)(C)N1[O]` was tested, and the GI50 (HepG2; HepG2, 48 h) was 1.6 µM, the GI50 (HeLa [1]) was 10.2 µM and the IC50 (Aurora kinase B) was 0.00029 µM. It also gave a GI50 (A549; A549, 48 h) of 3.6 µM, a GI50 (LoVo) of 3.2 µM and an IC50 (Aurora kinase A) of 0.00019 µM.
With `CC1(C)CC(NC(=O)c2ccc(Nc3ncc([N+](=O)[O-])c(Nc4ccc(C(=O)Nc5ccc(Cl)cc5)cc4)n3)cc2)CC(C)(C)N1[O]` the GI50 (HepG2; HepG2, 48 h) was 24.1 µM, the GI50 (HeLa [1]) was 53 µM and the IC50 (Aurora kinase B) was 0.00067 µM. For the same compound, the GI50 (A549; A549, 48 h) was 17.2 µM, the GI50 (LoVo) was 46.3 µM and the IC50 (Aurora kinase A) was 0.02 µM.
For `CN1CCC(NC(=O)c2ccc(Nc3ncc(F)c(Nc4ccc(C(=O)Nc5ccccc5Cl)cc4)n3)cc2)CC1`, the GI50 (HepG2; HepG2, 48 h) was 13.4 µM, the GI50 (HeLa [1]) was 11.3 µM and the IC50 (Aurora kinase B) was 0.0491 µM. It also gave a GI50 (A549; A549, 48 h) of 8.9 µM, a GI50 (LoVo) of 12.4 µM and an IC50 (Aurora kinase A) of 0.00228 µM.
Work on `CC1(C)CC(NC(=O)c2ccc(Nc3ncc([N+](=O)[O-])c(Nc4cccc(Cl)c4)n3)cc2)CC(C)(C)N1[O]` yielded a GI50 (HepG2; HepG2, 48 h) of 42.1 µM, a GI50 (HeLa [1]) of 43.2 µM and an IC50 (Aurora kinase B) of 0.0195 µM. For the same compound, the GI50 (A549; A549, 48 h) was 31.3 µM, the GI50 (LoVo) was 67.8 µM and the IC50 (Aurora kinase A) was 0.00062 µM.
Compound `CC1(C)CC(NC(=O)c2ccc(Nc3nc(Nc4ccc(C(=O)O)cc4)ncc3F)cc2)CC(C)(C)N1[O]` has a GI50 (HepG2) of 26.8 µM, a GI50 (HeLa [1]) of 21.3 µM and a GI50 (A549) of 18.5 µM. The GI50 (LoVo) was 65.3 µM.
In the case of `Cc1cc(Nc2cc(N3CCN(C)CC3)nc(Sc3ccc(NC(=O)C4CC4)cc3)n2)n[nH]1`, the GI50 (HepG2) is reported as 53.3 µM, the Activity (HeLa [2]) is reported as 39% and the Activity (HeLa [3]) is reported as 34.4%. For the same compound, the GI50 (HeLa [1]) was 46.2 µM, the Activity (HeLa [4]) was “inactive” and the GI50 (A549) was 35.8 µM. The Activity (HeLa [5]) was “Active”, the GI50 (LoVo) was 45.3 µM and the Activity (HeLa [6]) was 26.6%. For the same compound, the Activity (HeLa [7]) was “Active”.
With `CC1(C)CC(NC(=O)c2ccc(Nc3ncc(F)c(Nc4ccccc4Cl)n3)cc2)CC(C)(C)N1[O]` the GI50 (HepG2; HepG2, 48 h) was 1.2 µM, the GI50 (HeLa [1]) was 8.4 µM and the IC50 (Aurora kinase B) was 0.00111 µM. For the same compound, the GI50 (A549; A549, 48 h) was 2.3 µM, the GI50 (LoVo) was 2.7 µM and the IC50 (Aurora kinase A) was 0.00018 µM.
Compound `CC1(C)CC(NC(=O)c2ccc(Nc3ncc([N+](=O)[O-])c(Nc4ccccc4Cl)n3)cc2)CC(C)(C)N1[O]` has a GI50 (HepG2; HepG2, 48 h) of 3.7 µM, a GI50 (HeLa [1]) of 53.1 µM and an IC50 (Aurora kinase B) of 0.00329 µM. It also gave a GI50 (A549; A549, 48 h) of 2.8 µM, a GI50 (LoVo) of 35.2 µM and an IC50 (Aurora kinase A) of 0.00186 µM.
`CC1(C)CC(NC(=O)c2ccc(Nc3ncc([N+](=O)[O-])c(Nc4ccc(C(=O)Nc5cccc(Cl)c5)cc4)n3)cc2)CC(C)(C)N1[O]` was tested, and the GI50 (HepG2; HepG2, 48 h) was 12.5 µM, the GI50 (HeLa [1]) was 49.5 µM and the IC50 (Aurora kinase B) was 0.027 µM. The GI50 (A549; A549, 48 h) was 14.2 µM, the GI50 (LoVo) was 39.6 µM and the IC50 (Aurora kinase A) was 0.00011 µM.
`CC1(C)CC(NC(=O)c2ccc(Nc3ncc(Br)c(Nc4ccccc4Cl)n3)cc2)CC(C)(C)N1[O]` was tested, and the GI50 (HepG2; HepG2, 48 h) was 2.1 µM, the GI50 (HeLa [1]) was 9.6 µM and the IC50 (Aurora kinase B) was 0.00267 µM. The GI50 (A549; A549, 48 h) was 3.8 µM, the GI50 (LoVo) was 3.2 µM and the IC50 (Aurora kinase A) was 0.00046 µM.
